Results on 17 compounds are retold here after ChEMBL document CHEMBL5113474, “Triazole-substituted phenylboronic acids as tunable lead inhibitors of KPC-2 antibiotic resistance” (Eur J Med Chem, 2022).

Converted amounts (≈) assume the structure as drawn. The source made the active and inactive calls. The rule behind the calls is not given here.

The nature of data set [1]: Inhibition of class C […]beta-lactamase AmpC (unknown origin). Set-up: species or system Bacteria.
Data set [2] relates to Escherichia coli. The data set is classed as functional, BL21 (DE3). The note with it: time 16-18 hrs.
Data set [3] relates to Bacteria. Nature of the data set: Inhibition of bacterial beta-lactamase KPC-2 expressed in Escherichia coli BL21 (DE3) using nitrocefin as substrate at 1 uM by spectrophotometric analysis relative to control. The essentials:
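Purified recombinant KPC-2 tested against the chromogenic β-lactam nitrocefin at 1 µM inhibitor. Hydrolysis was followed as the rise in absorbance at 482 nm (ε482 = 17,400 M-1 cm-1). Activity is expressed as percent inhibition relative to an uninhibited control.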

Data set [4] in a line: Inhibition of bacterial beta-lactamase KPC-2 expressed in Escherichia coli BL21 (DE3) using nitrocefin as substrate assessed as inhibition constant by Cheng-Prusoff equation analysis. Also noted: species or system Bacteria.
The subject of data set [5] is Escherichia coli. Nature of the data set: Antibacterial activity against Escherichia coli NCTC10418. The data set is classed as functional.
Data set [6] has as its system Escherichia coli. Nature of the data set: microbe, parasite or virus in culture. The data set is classed as functional. The note with it: BL21 (DE3), dose 50 µg/ml, time 16-20 hrs.
The test system of data set [7] is Escherichia coli. Nature of the data set: microbe, parasite or virus in culture. The data set is classed as functional. The settings on record: BL21 (DE3), dose 50 µg/ml, time 16-20 hrs. The source holds these as a separate data set.
The subject of data set [8] is Escherichia coli. As to the kind of experiment: microbe, parasite or virus in culture. It is filed as functional. The settings on record: BL21 (DE3), dose 5 µg/ml, time 16-20 hrs.
In data set [9] the test system is Escherichia coli. As to the kind of experiment: microbe, parasite or virus in culture. The note with it: BL21 (DE3), dose 5 µg/ml, time 16-20 hrs. The data set is classed as functional. The source holds these as a separate data set.
The test system of data set [10] is Escherichia coli. Nature of the data set: Potentiation of cefotaxime induced antibacterial activity against Escherichia coli expressing CMY-4/TEM-1 assessed as cefotaxime MIC at 5 ug/ml incubated for 16 to 20 hrs by microdilution method. The data set is classed as functional. The note with it: dose 5 µg/ml, time 16-20 hrs. The procedure, abridged:
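Cefotaxime MIC re-measured with the boronic acid inhibitor held at a fixed 5 μg/mL, lowered from an earlier 50 μg/ml fixed-dose combination; MICs interpreted against CLSI susceptibility categories.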

The nature of data set [11]: Cytotoxicity against HEK293 cells assessed as cell viability at 5 to 50 ug/ml incubated for 24 hrs by MTT assay relative to control. The settings on record: human, at 5 to 50 µg/mL. (In general: Tetrazolium dyes change colour on reduction, which living cells bring about.)
Data set [12] in a line: Cytotoxicity against HEK293 cells assessed as cell viability at 5 to 50 ug/ml incubated for 24 hrs in presence of cefotaxime by MTT assay relative to control. The note with it: human, at 5 to 50 µg/mL.
Data set [13] in a line: physchem. The note with it: 0.1 M phosphate buffer, pH 4.3.
Data set [14] has as its system Escherichia coli. As to the kind of experiment: Antibacterial activity against Escherichia coli expressing CMY-4/TEM-1 assessed as bacterial growth inhibition at 0.06 to 64 ug/ml incubated for 16 to 20 hrs by microdilution method. The data set is classed as functional, organism-based. The settings on record: dose 0.06-64 µg/ml, time lower […], time upper 20.0 hrs.

The test system of data set [15] is Proteus mirabilis. As to the kind of experiment: Antibacterial activity against Proteus mirabilis producing CTX-M-14/CMY-2 assessed as bacterial growth inhibition incubated for 16 to 20 hrs by microdilution method. The data set is classed as functional. The note with it: time 16-20 hrs. (In general: Broth dilution looks for growth in wells or tubes with falling amounts of substance.)

In data set [16] the test system is Klebsiella pneumoniae. As to the kind of experiment: Antibacterial activity against Klebsiella pneumoniae harboring OXA-48 assessed as bacterial growth inhibition incubated for 16 to 20 hrs by microdilution method. The data set is classed as functional. The note with it: time 16-20 hrs.
The nature of data set [17]: Inhibition of beta-lactamase KPC-2 (unknown origin). Also noted: species or system Bacteria.
Data set [18] can be described thus: Inhibition of beta-lactamase SHV-12 (unknown origin). Set-up: species or system Bacteria.
A short description of data set [19]: Inhibition of beta-lactamase PDC-3 (unknown origin). Set-up: species or system Bacteria.
The nature of data set [20]: Inhibition of beta-lactamase P99 (unknown origin). Set-up: species or system Bacteria.
Data set [21] can be described thus: physchem. The note with it: 0.1 M phosphate buffer.
A short description of data set [22]: Inhibition of beta-lactamase TEM-1 (unknown origin). Also noted: species or system Bacteria.
A short description of data set [23]: Inhibition of Metallo-beta-lactamase VIM-1 (unknown origin). Set-up: species or system Bacteria.
Data set [24] in a line: Inhibition of beta-lactamase OXA (unknown origin). Also noted: species or system Bacteria.
Data set [25] is described as follows: Inhibition of beta-lactamase CTX-M (unknown origin). Set-up: species or system Bacteria.
A short description of data set [26]: Solubility of the compound at 0.1 mM in 0.1 M phosphate buffer. The data set is classed as physicochemical. The note with it: 100 µM.

As for `O=S(=O)(NCB(O)O)c1ccc(-c2nnn[nH]2)cc1C(F)(F)F`, the Ki in data set [1] came to 0.05 nM.

As to `OB(O)c1cc(-n2cc(-c3ccsc3)nn2)c(F)cc1F`, the “inhibition zone (IZ)” value in [2] is reported as 28.8 mm. Besides, the inhibition in data set [3] was determined as 21%. Besides, in [4], the Ki came out at 1840 nM. Further, the MIC in [5] is > 64 µg/mL; in data set [6], ≤ 0.06 µg/mL; in [7], ≤ 0.06 µg/mL; in data set [8], ≤ 0.06 µg/mL; in [9], 4 µg/mL (≈ 13 µM); in data set [10] it was 0.12 µg/mL. In addition, the viability at 24 h in data set [11] and in data set [12] was > 80% in each case. Also, the pKa at 100 µM in data set [13] worked out at 6.27.

Take `C[C@@H](O)[C@H]1C(=O)N2C(C(=O)O)=C(S[C@@H]3CN[C@H](C(=O)N(C)C)C3)[C@H](C)[C@H]12` [MEROPENEM]: in data set [14], the result was Active. The MIC came out at 0.25 µg/mL (≈ 0.652 µM) in data set [15] and 0.5 µg/mL (≈ 1.3 µM) in data set [16].

As for `O=C(Cc1cccs1)N[C@@H](Cn1cc(-c2cccc(C(=O)O)c2)nn1)B(O)O`, the IC50 amounted to 40 nM in data set [17] and 140 nM in data set [18]. For the same compound, the inhibition constant (Ki) came out at 8 nM in data set [19] and 14 nM in [20].

Turning to `CO/N=C(\C(=O)N[C@@H]1C(=O)N2C(C(=O)O)=C(COC(C)=O)CS[C@H]12)c1csc(N)n1` [CEFOTAXIME], the MIC in data set [16] worked out at 2 µg/mL (≈ 4.39 µM).

On to `OB(O)c1cccc(-n2cc(-c3ccsc3)nn2)c1`, for which, in [2], the “inhibition zone (IZ)” value turned out to be 29.9 mm. The inhibition in data set [3] was 75%. In data set [4], the Ki came to 38 nM. Also, the MIC in data set [5] was > 64 µg/mL; in [6], 0.12 µg/mL (≈ 0.443 µM); in data set [7], 0.25 µg/mL (≈ 0.922 µM); in data set [8] it was 0.25 µg/mL (≈ 0.922 µM); in data set [9], 1 µg/mL (≈ 3.69 µM). Besides, the viability at 24 h in [11] and in data set [12] was > 80% each time. Moreover, the pKa at 100 µM in [13] came out at 8.31.

Take `OB(O)c1cc(-n2cc(-c3ccsc3)nn2)ccc1F`: the “inhibition zone (IZ)” value in data set [2] is reported as 39.8 mm. This compound also returned an inhibition in [3] of 35%. In data set [4], the Ki was found to be 800 nM. In addition, the MIC was > 64 µg/mL in [5]; ≤ 0.06 µg/mL in data set [6]; ≤ 0.06 µg/mL in [7]; 0.12 µg/mL (≈ 0.415 µM) in data set [8]; 1 µg/mL (≈ 3.46 µM) in data set [9]. In data set [13], the pKa at 100 µM is 7.61.

Consider `O=[N+]([O-])c1ccc(F)c(B(O)O)c1`, for which the “inhibition zone (IZ)” value in data set [2] turned out to be 30.5 mm. This compound registered a pKa at 100 µM in [13] of 6.03. The same compound gave a pKa in data set [21] of 6.

For the compound `NCc1ccc(C(=O)NC2Cc3cccc(C(=O)O)c3OB2O)cc1` (configuration not stated), the IC50 in data set [1] came out at 270 nM; in [22], 8.1 nM; in [23] it was 61 nM; in [24] it was 2000 nM.

For `[N-]=[N+]=NCc1ccc(F)c(B(O)O)c1`, the “inhibition zone (IZ)” value in data set [2] worked out at 29 mm. This compound also returned an inhibition in data set [3] of 40%. Moreover, the inhibitory constant (Ki) in data set [4] came to 410 nM. The MIC in data set [5] was > 64 µg/mL; in data set [6] it was ≤ 0.06 µg/mL; in [7], ≤ 0.06 µg/mL; in data set [8], ≤ 0.06 µg/mL; in data set [9], 0.5 µg/mL (≈ 2.56 µM). In data set [13], this compound showed a pKa at 100 µM of 7.22.

Regarding `O=C(O)c1cccc2c1OB(O)C(NC(=O)C1CCCCC1)C2` (configuration not stated), the half-inhibitory concentration (IC50) in data set [1] was determined as 68 nM; in data set [22], 2.6 nM; in data set [23], 1000 nM; in data set [24], 220 nM.

On to `[N-]=[N+]=Nc1cccc(B(O)O)c1`, for which the “inhibition zone (IZ)” value in data set [2] was found to be 31.3 mm. For the same compound, the inhibition in [3] amounted to 34%. The Ki in data set [4] came to 450 nM. For the same compound, the MIC in [5] was > 64 µg/mL; in data set [6] it was ≤ 0.06 µg/mL; in data set [8] it was ≤ 0.06 µg/mL; in [9] it was 0.25 µg/mL (≈ 1.53 µM); in data set [10], 1 µg/mL. Also, the pKa at 100 µM in data set [13] came to 8.27.

In [25], `CC(C)(O/N=C(/C(=O)NCB(O)O)c1cnc(N)s1)C(=O)O` showed a Ki of 4 nM.

For the compound `OB(O)c1cc(Cn2cc(-c3ccsc3)nn2)ccc1F`, the “inhibition zone (IZ)” value in data set [2] came to 29.9 mm. The compound also registered an inhibition in data set [3] of 53%. Also, the Ki in [4] worked out at 240 nM. Moreover, the MIC in data set [5] was > 64 µg/mL; in [6], ≤ 0.06 µg/mL; in data set [7], ≤ 0.06 µg/mL; in [8], ≤ 0.06 µg/mL; in data set [9] it was ≤ 0.06 µg/mL. The compound also gave a pKa at 100 µM in data set [13] of 10.

In turn, `O=C(Cc1cccs1)N[C@H](B(O)O)c1cccc(C(=O)O)c1` gave a Ki in [1] of 1 nM. Also, the IC50 was 60 nM in [17] and 40 nM in data set [18].

Turning to `OB(O)c1cc(-n2cc(-c3ccsc3)nn2)cc(F)c1F`, in [2], the “inhibition zone (IZ)” value is 19.8 mm. The inhibition constant (Ki) in [4] turned out to be 5900 nM. The solubility result in [26] is listed as “Insoluble”.

In the case of `[N-]=[N+]=Nc1cc(B(O)O)c(F)cc1F`, the “inhibition zone (IZ)” value in [2] came out at 23.4 mm. In [3], this compound displayed an inhibition of 0%. Further, the Ki in data set [4] turned out to be 7800 nM. The MIC in [5] is > 64 µg/mL; in data set [6] it was 0.12 µg/mL (≈ 0.603 µM); in data set [7], 16 µg/mL (≈ 80.4 µM); in data set [8], ≤ 0.06 µg/mL; in [9], 8 µg/mL (≈ 40.2 µM). The viability at 24 h in data set [11] and in data set [12] was > 80% throughout. For the same compound, in data set [13], the pKa at 100 µM came out at 6.27.

Broadly, the Ki is a measure of affinity in units of concentration, obtained from inhibition or displacement. In general, inhibition refers to the change of the read-out against control, counted positive when it falls. The low end stands for a response near the control, the high end for a response far below the control. The term viability denotes a read-out of living cells in per cent, often relative to untreated cells. Broadly, the pKa is the pH at which an ionisable group is half protonated. The low end stands for a group that gives up its proton readily, the high end for a group that holds its proton tightly. As a reminder, the IC50 is the concentration at which inhibition is half-maximal.
